Laboratory results taken from ChEMBL document CHEMBL4043127, “ATP-competitive, marine derived natural products that target the DEAD box helicase, eIF4A” (Bioorg Med Chem Lett, 2017).
Calls of active or inactive are those of the source. The rule behind the calls is not given here.

Key:
[1] = target: Eukaryotic initiation factor 4A-I (Homo sapiens) (UniProt P60842)
[2] = target: Transitional endoplasmic reticulum ATPase (Homo sapiens, UniProt P55072); test: Inhibition of p97 (unknown origin) expressed in Escherichia coli BL21(DE3) preincubated for 10 mins followed by ATP addition measured after 60 mins by malachite green dye-based assay
Sequence of Transitional endoplasmic reticulum ATPase (P55072 whole entry): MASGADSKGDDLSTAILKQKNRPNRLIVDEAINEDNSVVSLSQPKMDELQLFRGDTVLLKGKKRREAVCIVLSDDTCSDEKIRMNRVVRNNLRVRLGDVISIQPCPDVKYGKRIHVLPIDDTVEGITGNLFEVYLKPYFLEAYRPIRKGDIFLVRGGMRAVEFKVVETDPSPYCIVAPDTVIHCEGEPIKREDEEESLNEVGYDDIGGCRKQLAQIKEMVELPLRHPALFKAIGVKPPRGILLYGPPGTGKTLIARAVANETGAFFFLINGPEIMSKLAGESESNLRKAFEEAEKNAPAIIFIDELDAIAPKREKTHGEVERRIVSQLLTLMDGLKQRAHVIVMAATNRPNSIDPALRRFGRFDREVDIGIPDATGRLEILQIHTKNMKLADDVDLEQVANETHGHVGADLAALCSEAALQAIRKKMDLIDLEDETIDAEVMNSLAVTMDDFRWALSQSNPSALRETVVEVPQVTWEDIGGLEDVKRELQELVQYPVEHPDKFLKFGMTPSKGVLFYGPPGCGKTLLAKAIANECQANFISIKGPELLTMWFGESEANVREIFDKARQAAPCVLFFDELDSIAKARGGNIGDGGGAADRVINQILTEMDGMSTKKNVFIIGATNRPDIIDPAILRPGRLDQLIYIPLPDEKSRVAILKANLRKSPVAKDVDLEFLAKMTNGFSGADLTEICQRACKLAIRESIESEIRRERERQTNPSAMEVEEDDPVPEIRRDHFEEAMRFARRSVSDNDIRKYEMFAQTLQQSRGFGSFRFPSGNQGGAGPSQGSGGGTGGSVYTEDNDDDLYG
How it was run: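 Compound series 100 to 0.0457 µM, 2% DMSO final, 10 min at 37°C. Started with 200 µM ATP, incubated 60 min at 37°C, then malachite green OD660 read. IC50 from semi-log fit of normalized % inhibition.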

[3] = target: ATP-dependent RNA helicase DDX39A (Homo sapiens, UniProt O00148); test: Inhibition of DDX39A (unknown origin) expressed in Escherichia coli BL21(Rosetta 2) preincubated for 10 mins followed by ATP addition measured after 60 mins by malachite green dye-based assay
Sequence of ATP-dependent RNA helicase DDX39A (O00148 whole entry): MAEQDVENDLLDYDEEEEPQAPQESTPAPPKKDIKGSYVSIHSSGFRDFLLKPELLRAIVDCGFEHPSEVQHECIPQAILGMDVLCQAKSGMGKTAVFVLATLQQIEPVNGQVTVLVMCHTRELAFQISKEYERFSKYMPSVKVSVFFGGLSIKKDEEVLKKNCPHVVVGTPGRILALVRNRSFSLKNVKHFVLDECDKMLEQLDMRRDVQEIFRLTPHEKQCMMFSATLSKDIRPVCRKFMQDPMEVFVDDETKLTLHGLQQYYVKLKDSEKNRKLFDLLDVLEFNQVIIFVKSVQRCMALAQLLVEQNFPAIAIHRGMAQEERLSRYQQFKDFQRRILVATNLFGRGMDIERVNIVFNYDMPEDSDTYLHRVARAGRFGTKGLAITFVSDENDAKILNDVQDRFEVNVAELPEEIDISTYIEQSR
How it was run: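 His-tagged DDX39A at 500 nM in MES-KOH pH 6.0 buffer (10 mM KOAc, 2.5 mM MgCl2, 1% glycerol, 1 mM DTT). Eight-point 3-fold series 100 to 0.0457 µM, 2% DMSO final, 10 min preincubation at 37°C. Started with 250 µM ATP, 60 min at 37°C, then malachite green read at OD660. EDTA 20 mM served as positive control. IC50 by semi-log fit of normalized inhibition.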

[4] = target: Heat shock 70 kDa protein 1A (Homo sapiens, UniProt P0DMV8); test: Inhibition of HSPA1A (unknown origin) expressed in Escherichia coli BL21(DE3) preincubated for 10 mins followed by ATP addition by malachite green dye-based assay
Sequence of Heat shock 70 kDa protein 1A (P0DMV8 whole entry): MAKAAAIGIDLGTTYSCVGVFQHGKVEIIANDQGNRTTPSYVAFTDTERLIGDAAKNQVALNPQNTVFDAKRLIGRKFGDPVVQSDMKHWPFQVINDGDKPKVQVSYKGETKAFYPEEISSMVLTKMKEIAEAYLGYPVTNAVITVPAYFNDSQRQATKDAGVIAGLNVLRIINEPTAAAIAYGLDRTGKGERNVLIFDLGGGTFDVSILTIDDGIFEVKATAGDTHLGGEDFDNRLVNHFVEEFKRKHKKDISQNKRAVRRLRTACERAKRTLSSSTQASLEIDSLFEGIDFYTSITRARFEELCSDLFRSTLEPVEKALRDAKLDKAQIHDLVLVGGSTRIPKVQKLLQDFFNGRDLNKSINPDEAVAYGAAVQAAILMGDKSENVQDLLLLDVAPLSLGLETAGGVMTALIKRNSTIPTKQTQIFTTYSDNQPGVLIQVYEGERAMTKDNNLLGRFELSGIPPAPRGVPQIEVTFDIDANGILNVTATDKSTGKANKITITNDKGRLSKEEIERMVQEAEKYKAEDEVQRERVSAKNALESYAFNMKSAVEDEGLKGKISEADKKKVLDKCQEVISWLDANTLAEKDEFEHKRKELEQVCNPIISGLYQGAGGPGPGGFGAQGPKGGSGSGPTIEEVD
How it was run: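 His-tagged HSPA1A, induced at 16°C, used at 1,000 nM in 50 mM Tris-HCl pH 7.4, 150 mM KCl, 10 mM MgCl2. Compounds 100 to 0.0457 µM, 2% DMSO final, 10 min preincubation at 37°C. Reaction started with 200 µM ATP at 37°C, phosphate detected by malachite green OD660. IC50 by semi-log fit of normalized inhibition.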

[5] = target: ATP-dependent RNA helicase DDX3X (Homo sapiens, UniProt O00571); test: Inhibition of DDX3 (unknown origin) preincubated for 10 mins followed by ATP addition by malachite green dye-based assay
Sequence of ATP-dependent RNA helicase DDX3X (O00571 whole entry): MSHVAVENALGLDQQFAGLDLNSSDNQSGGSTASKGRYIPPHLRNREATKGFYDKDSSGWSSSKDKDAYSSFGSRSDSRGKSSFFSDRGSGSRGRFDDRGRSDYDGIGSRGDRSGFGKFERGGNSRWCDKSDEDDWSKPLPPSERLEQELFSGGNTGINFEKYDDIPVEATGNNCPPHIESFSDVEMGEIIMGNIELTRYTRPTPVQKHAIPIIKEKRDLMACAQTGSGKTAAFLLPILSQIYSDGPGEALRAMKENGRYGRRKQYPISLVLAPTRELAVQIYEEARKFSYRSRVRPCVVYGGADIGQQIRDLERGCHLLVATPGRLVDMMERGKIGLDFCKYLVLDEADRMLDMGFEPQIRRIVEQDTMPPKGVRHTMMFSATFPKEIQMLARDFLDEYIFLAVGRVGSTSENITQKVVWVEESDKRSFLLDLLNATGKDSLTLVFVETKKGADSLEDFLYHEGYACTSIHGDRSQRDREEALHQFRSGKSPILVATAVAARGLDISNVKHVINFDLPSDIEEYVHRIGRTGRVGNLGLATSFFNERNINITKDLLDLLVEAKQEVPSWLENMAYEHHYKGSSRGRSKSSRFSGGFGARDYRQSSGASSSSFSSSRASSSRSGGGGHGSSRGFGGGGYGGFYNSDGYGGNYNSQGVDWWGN
How it was run: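 Compounds 100 to 0.0457 µM, 2% DMSO final, 10 min at 37°C. Initiated with 250 µM ATP at 37°C. Released phosphate detected with malachite green at OD660. IC50 fitted from normalized percent inhibition on a semi-log plot.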

[6] = target: Eukaryotic initiation factor 4A-I (Homo sapiens) (UniProt P60842); test: Inhibition of eIF4A (unknown origin) expressed in Escherichia coli BL21(DE3) at 100 uM preincubated for 10 mins followed by ATP and fluorescently-labeled RNA addition measured after 10 mins by real-time fluorescence assay relative to control
How it was run: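 Real-time fluorescence helicase assay. eIF4A at 500 nM in MES-KOH pH 6.0 buffer, preincubated 10 min at 22°C with compound at 100 µM, 2% DMSO final. Started with 50 nM labeled RNA plus 1 mM ATP, or water as control, and read for 10 min at 25°C. % inhibition = 100 − ((A−B)/(C−B)×100), using the slopes of compound (A), water (B) and DMSO (C) traces.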

[7] = target: Eukaryotic initiation factor 4A-I (Homo sapiens) (UniProt P60842); test: Inhibition of eIF4A1 (unknown origin) expressed in Escherichia coli BL21(DE3) at 0.01 to 100 uM using Poly(U) RNA as substrate preincubated for 10 mins followed by substrate addition measured after 60 mins by malachite green dye-based assay
How it was run: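 Compound dilutions 100 to 0.0457 µM, 2% DMSO final, 10 min at 37°C. ATP added and reaction run 60 min at 37°C, then malachite green OD660 read. DMSO 2% and 20 mM EDTA served as controls. IC50 from semi-log fit.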

[8] = target: Probable ATP-dependent RNA helicase DDX17 (Homo sapiens, UniProt Q92841); test: Inhibition of DDX17 (unknown origin) expressed in Escherichia coli BL21(DE3) preincubated for 10 mins followed by ATP addition measured after 120 mins by malachite green dye-based assay
Sequence of Probable ATP-dependent RNA helicase DDX17 (Q92841 whole entry): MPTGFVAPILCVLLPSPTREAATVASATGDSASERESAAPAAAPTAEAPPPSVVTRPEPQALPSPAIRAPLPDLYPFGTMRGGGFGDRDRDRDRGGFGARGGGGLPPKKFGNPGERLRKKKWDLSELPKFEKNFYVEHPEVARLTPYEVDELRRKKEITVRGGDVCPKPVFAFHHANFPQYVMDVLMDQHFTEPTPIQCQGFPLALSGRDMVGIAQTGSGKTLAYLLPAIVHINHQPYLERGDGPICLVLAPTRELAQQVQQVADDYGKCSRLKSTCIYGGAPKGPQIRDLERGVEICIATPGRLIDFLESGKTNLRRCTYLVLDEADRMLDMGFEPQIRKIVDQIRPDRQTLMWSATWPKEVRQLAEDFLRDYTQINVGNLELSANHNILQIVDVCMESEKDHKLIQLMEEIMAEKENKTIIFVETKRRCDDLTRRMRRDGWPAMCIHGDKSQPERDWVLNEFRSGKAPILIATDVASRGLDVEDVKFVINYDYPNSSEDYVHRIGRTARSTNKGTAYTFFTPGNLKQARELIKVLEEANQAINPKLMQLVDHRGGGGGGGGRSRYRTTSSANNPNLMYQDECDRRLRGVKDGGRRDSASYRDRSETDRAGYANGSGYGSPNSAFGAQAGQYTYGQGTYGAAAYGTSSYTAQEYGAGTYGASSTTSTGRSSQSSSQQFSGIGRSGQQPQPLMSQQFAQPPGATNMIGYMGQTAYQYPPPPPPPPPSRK
How it was run: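 Compound gradient 100 to 0.0457 µM (3-fold), final DMSO 2%, 10 min at 37°C. Reaction started with 250 µM ATP at 37°C, phosphate read by malachite green OD660 at 120 min. IC50 from normalized % inhibition versus log concentration.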

[9] = target: Eukaryotic initiation factor 4A-I (Homo sapiens) (UniProt P60842); test: Inhibition of eIF4A (unknown origin) expressed in Escherichia coli BL21(DE3) at 100 uM preincubated for 10 mins followed by ATP and fluorescently-labeled RNA addition measured after 10 mins by real-time fluorescence assay
How it was run: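 Recombinant eIF4A from E. coli BL21(DE3), Talon-purified, at 500 nM in pH 6.0 MES-KOH buffer (10 mM K acetate, 2.5 mM MgCl2, 1% glycerol, 1 mM DTT). Preincubated with 100 µM compound (2% DMSO final) for 10 min at 22°C. Started with 50 nM labeled RNA plus 1 mM ATP, then real-time fluorescence read for 10 min at 25°C. Percent inhibition from slopes versus DMSO and water (no-ATP) controls.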

Sequence of Eukaryotic initiation factor 4A-I (Homo sapiens) (P60842 whole entry): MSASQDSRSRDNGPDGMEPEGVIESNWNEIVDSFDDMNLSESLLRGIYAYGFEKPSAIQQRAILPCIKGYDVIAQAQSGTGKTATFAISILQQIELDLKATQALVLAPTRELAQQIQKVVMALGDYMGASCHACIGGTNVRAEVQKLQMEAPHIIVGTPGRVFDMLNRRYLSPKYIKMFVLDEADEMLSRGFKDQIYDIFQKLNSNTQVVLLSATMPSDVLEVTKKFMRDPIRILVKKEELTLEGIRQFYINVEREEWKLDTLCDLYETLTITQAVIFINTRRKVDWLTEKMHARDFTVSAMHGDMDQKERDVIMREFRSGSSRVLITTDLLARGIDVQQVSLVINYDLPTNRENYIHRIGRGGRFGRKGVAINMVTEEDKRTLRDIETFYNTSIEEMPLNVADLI

Structure (SMILES) | Kis [1] [µM] | IC50 [2] [µM] | IC50 [3] [µM] | IC50 [4] [µM] | IC50 [5] [µM] | inhibition [6] [%] | inhibition [7] | IC50 [8] [µM] | inhibition [9]
CC(C)=C[C@@H]1C[C@H](C)c2c(O)cc(C)c3c2C1=C(C)C(=O)C3=O [ELISABATIN A] | 55 | > 100 | > 100 | > 100 | > 100 | 34 | Active | > 100 | –
C[C@H]1C[C@@]2(O[C@H]3C[C@H]4[C@@H]5CC[C@H]6C[C@H](O)CC[C@]6(C)[C@H]5[C@@H](O)C[C@]4(C)[C@H]3[C@@]2(C)O)OC1(C)C | – | – | – | – | – | – | – | – | Active
C=C1CC[C@@](C)(c2cc(Br)c(C)cc2O)[C@H]1C | 3.86 | > 100 | > 100 | > 100 | > 100 | – | Active | > 100 | Active
